# Measured values as given in ChEMBL document CHEMBL1240354, “Efficacy of posaconazole against three clinical Aspergillus fumigatus isolates with mutations in the cyp51A gene” (Antimicrob Agents Chemother, 2010).
# Columns and labels:
# [1] = test system: Aspergillus fumigatus; assay: Antifungal activity against Aspergillus fumigatus isolate V52-35 harboring TR L98H mutation in Cyp51A protein by broth microdilution method; type: functional
# How it was run: (§1)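 Broth microdilution followed CLSI M38A. Isolates were stored in 10% glycerol broth at −80°C and revived on Sabouraud dextrose agar with 0.02% chloramphenicol for 5 to 7 days at 35°C before testing.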
# [2] = test system: Aspergillus fumigatus; assay: Antifungal activity against Aspergillus fumigatus isolate V28-77 harboring M220I mutation in Cyp51A protein by broth microdilution method; type: functional; how it was run: as §1
# [3] = test system: Aspergillus fumigatus; assay: Antifungal activity against Aspergillus fumigatus isolate V59-73 harboring G54W mutation in Cyp51A protein by broth microdilution method; type: functional; how it was run: as §1
# [4] = test system: Aspergillus fumigatus; assay: Antifungal activity against Aspergillus fumigatus isolate AZN 8196 harboring wild type Cyp51A protein by broth microdilution method; type: functional; how it was run: as §1
# [5] = AUC in CD1 mouse infected with wild type Aspergillus fumigatus at 4 mg/kg, po qd for 14 days measured after 24 hrs post last dose by HPLC analysis; type: ADME, organism-based; design: time < 24 hr, dose 4 mg/kg, route oral; conditions: plasma
# How it was run: (§2)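 Female CD-1 mice (4-5 weeks, 20-22 g) were infected via the lateral tail vein with the wild-type isolate. Oral posaconazole was given once daily from 24 h. On treatment day 2, orbital blood was taken predose and 0.5-24 h postdose, 3 mice per time point. Plasma was assayed by HPLC-fluorescence. Cmax was observed directly. AUC0–24 used the log-linear trapezoidal rule, and CL = dose/AUC0–24.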
# [6] = Apparent oral clearance in CD1 mouse infected with wild type Aspergillus fumigatus at 16 mg/kg, po qd for 14 days measured after 24 hrs post last dose by HPLC analysis; type: ADME, organism-based; design: dose 16 mg/kg, route oral; conditions: in vivo; how it was run: as §2
# [7] = Apparent oral clearance in CD1 mouse infected with wild type Aspergillus fumigatus at 4 mg/kg, po qd for 14 days measured after 24 hrs post last dose by HPLC analysis; type: ADME, organism-based; design: dose 4 mg/kg, route oral; conditions: in vivo; how it was run: as §2
# [8] = test system: Mus musculus; assay: Dose normalised AUC in CD1 mouse infected with wild type Aspergillus fumigatus at 64 mg/kg, po qd for 14 days measured after 24 hrs post last dose by HPLC analysis; type: ADME, organism-based; design: time < 24 hr, dose 64 mg/kg, route oral; conditions: in vivo; how it was run: as §2
# [9] = Apparent oral clearance in CD1 mouse infected with wild type Aspergillus fumigatus at 1 mg/kg, po qd for 14 days measured after 24 hrs post last dose by HPLC analysis; type: ADME, organism-based; design: dose 1 mg/kg, route oral; conditions: in vivo; how it was run: as §2
# [10] = Tmax in CD1 mouse infected with wild type Aspergillus fumigatus at 64 mg/kg, […] by HPLC analysis; type: ADME, organism-based; design: dose 64 mg/kg, route oral; conditions: in vivo, po
# [11] = test system: Aspergillus fumigatus; assay: Antifungal activity against Aspergillus fumigatus isolate V52-35 harboring TR L98H mutation in Cyp51A protein infected in CD1 mouse assessed as increase in mouse survival rate administered orally qd for 14 days measured on day 15 post fungal infection; type: functional, organism-based
# How it was run: (§3)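 Female CD-1 mice (4-5 weeks, 20-25 g, 11 per group) received an LD90 conidial inoculum of each isolate IV via the tail vein. Conidia were harvested in PBS/0.1% Tween 80, gauze-filtered and hemacytometer-counted. Posaconazole oral solution (1, 4, 16, 64 mg/kg) was given by gavage once daily for 14 days from 24 h post-infection; controls received saline. Survival was compared by log rank test, with survivors euthanized on day 15.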
# [12] = test system: Aspergillus fumigatus; assay: Antifungal activity against Aspergillus fumigatus isolate V59-73 harboring G54W mutation in Cyp51A protein infected in CD1 mouse assessed as increase in mouse survival rate administered orally qd for 14 days measured on day 15 post fungal infection; type: functional; how it was run: as §3
# [13] = Plasma concentration in CD1 mouse infected with wild type Aspergillus fumigatus at 4 mg/kg, […] by HPLC analysis; type: ADME, organism-based; design: dose 4 mg/kg, route oral; conditions: po
# [14] = AUC in CD1 mouse infected with wild type Aspergillus fumigatus at 64 mg/kg, po qd for 14 days measured after 24 hrs post last dose by HPLC analysis; type: ADME, organism-based; design: time < 24 hr, dose 64 mg/kg, route oral; conditions: plasma; how it was run: as §2
# [15] = test system: Mus musculus; assay: Dose normalised AUC in CD1 mouse infected with wild type Aspergillus fumigatus at 1 mg/kg, po qd for 14 days measured after 24 hrs post last dose by HPLC analysis; type: ADME, organism-based; design: time < 24 hr, dose 1 mg/kg, route oral; conditions: in vivo; how it was run: as §2
# [16] = Plasma concentration in CD1 mouse infected with wild type Aspergillus fumigatus at 1 mg/kg, […] by HPLC analysis; type: ADME, organism-based; design: dose 1 mg/kg, route oral; conditions: po
# [17] = test system: Aspergillus fumigatus; assay: Antifungal activity against Aspergillus fumigatus isolate V28-77 harboring M220I mutation in Cyp51A protein infected in CD1 mouse assessed as increase in mouse survival rate administered orally qd for 14 days measured on day 15 post fungal infection; type: functional, organism-based; how it was run: as §3
# [18] = Cmax in CD1 mouse infected with wild type Aspergillus fumigatus at 1 mg/kg, po qd for 14 days measured after 24 hrs post last dose by HPLC analysis; type: ADME, organism-based; design: dose 1 mg/kg, route oral; conditions: in vivo; how it was run: as §2
# [19] = test system: Aspergillus fumigatus; assay: Ratio of AUC to MIC for wild type Aspergillus fumigatus infected in CD1 mouse; type: functional
# How it was run: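 The ratio was calculated as AUC0–24 from the mouse PK study (oral posaconazole once daily, 1 to 64 mg/kg) divided by the CLSI M38A broth microdilution MIC.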
# [20] = AUC in CD1 mouse infected with wild type Aspergillus fumigatus at 16 mg/kg, po qd for 14 days measured after 24 hrs post last dose by HPLC analysis; type: ADME, organism-based; design: time < 24 hr, dose 16 mg/kg, route oral; conditions: plasma; how it was run: as §2
# [21] = Apparent oral clearance in CD1 mouse infected with wild type Aspergillus fumigatus at 64 mg/kg, po qd for 14 days measured after 24 hrs post last dose by HPLC analysis; type: ADME, organism-based; design: dose 64 mg/kg, route oral; conditions: in vivo; how it was run: as §2
# [22] = test system: Aspergillus fumigatus; assay: Antifungal activity against Aspergillus fumigatus isolate V52-35 harboring TR L98H mutation in Cyp51A protein infected in CD1 mouse assessed as 50% effective pharmacodynamic index administered orally qd for 14 days measured post last dose; type: functional
# How it was run: (§4)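 EI50 came from fitting a variable-slope Hill equation to AUC0–24/MIC ratio versus 14-day survival. AUCs were taken from the PK study in wild-type-infected mice at each dose (1-64 mg/kg oral, once daily). Ratios were log10-transformed before analysis.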
# [23] = test system: Mus musculus; assay: Dose normalised AUC in CD1 mouse infected with wild type Aspergillus fumigatus at 4 mg/kg, po qd for 14 days measured after 24 hrs post last dose by HPLC analysis; type: ADME, organism-based; design: time < 24 hr, dose 4 mg/kg, route oral; conditions: in vivo; how it was run: as §2
# [24] = Tmax in CD1 mouse infected with wild type Aspergillus fumigatus at 4 mg/kg, […] by HPLC analysis; type: ADME, organism-based; design: dose 4 mg/kg, route oral; conditions: in vivo, po
# [25] = Cmax in CD1 mouse infected with wild type Aspergillus fumigatus at 64 mg/kg, po qd for 14 days measured after 24 hrs post last dose by HPLC analysis; type: ADME, organism-based; design: dose 64 mg/kg, route oral; conditions: in vivo; how it was run: as §2
# [26] = test system: Mus musculus; assay: Dose normalised AUC in CD1 mouse infected with wild type Aspergillus fumigatus at 16 mg/kg, po qd for 14 days measured after 24 hrs post last dose by HPLC analysis; type: ADME, organism-based; design: time < 24 hr, dose 16 mg/kg, route oral; conditions: in vivo; how it was run: as §2
# [27] = Cmax in CD1 mouse infected with wild type Aspergillus fumigatus at 4 mg/kg, po qd for 14 days measured after 24 hrs post last dose by HPLC analysis; type: ADME, organism-based; design: dose 4 mg/kg, route oral; conditions: in vivo; how it was run: as §2
# [28] = Plasma concentration in CD1 mouse infected with wild type Aspergillus fumigatus at 64 mg/kg, […] by HPLC analysis; type: ADME, organism-based; design: dose 64 mg/kg, route oral; conditions: po
# [29] = AUC in CD1 mouse infected with wild type Aspergillus fumigatus at 1 mg/kg, po qd for 14 days measured after 24 hrs post last dose by HPLC analysis; type: ADME, organism-based; design: time < 24 hr, dose 1 mg/kg, route oral; conditions: plasma; how it was run: as §2
# [30] = Cmax in CD1 mouse infected with wild type Aspergillus fumigatus at 16 mg/kg, po qd for 14 days measured after 24 hrs post last dose by HPLC analysis; type: ADME, organism-based; design: dose 16 mg/kg, route oral; conditions: in vivo; how it was run: as §2
# [31] = Plasma concentration in CD1 mouse infected with wild type Aspergillus fumigatus at 16 mg/kg, […] by HPLC analysis; type: ADME, organism-based; design: dose 16 mg/kg, route oral; conditions: po
# [32] = Tmax in CD1 mouse infected with wild type Aspergillus fumigatus at 1 mg/kg, […] by HPLC analysis; type: ADME, organism-based; design: dose 1 mg/kg, route oral; conditions: in vivo, po
# [33] = test system: Aspergillus fumigatus; assay: Antifungal activity against Aspergillus fumigatus isolate V28-77 harboring M220I mutation in Cyp51A protein infected in CD1 mouse assessed as 50% effective pharmacodynamic index administered orally qd for 14 days measured post last dose; type: functional; how it was run: as §4
# [34] = Tmax in CD1 mouse infected with wild type Aspergillus fumigatus at 16 mg/kg, […] by HPLC analysis; type: ADME, organism-based; design: dose 16 mg/kg, route oral; conditions: in vivo, po
# [35] = test system: Aspergillus fumigatus; assay: Antifungal activity against wild type Aspergillus fumigatus infected in CD1 mouse assessed as increase in mouse survival rate administered orally qd for 14 days measured on day 15 post fungal infection; type: functional, organism-based; how it was run: as §3
structure (smiles),measurement,setting,value
CCC(C)n1ncn(-c2ccc(N3CCN(c4ccc(OCC5COC(Cn6cncn6)(c6ccc(Cl)cc6Cl)O5)cc4)CC3)cc2)c1=O (centres undefined) [ITRACONAZOLE],MIC,[1],> 16 µg/mL
same,MIC,[2],> 16 µg/mL
same,MIC,[3],> 16 µg/mL
same,MIC,[4],0.125 µg/mL
CC[C@@H]([C@H](C)O)n1ncn(-c2ccc(N3CCN(c4ccc(OC[C@@H]5CO[C@@](Cn6cncn6)(c6ccc(F)cc6F)C5)cc4)CC3)cc2)c1=O [POSACONAZOLE],AUC at 24 h,[5],45.1 µg·h/mL
same,CL/F,[6],1.67 mL/min/kg
same,CL/F,[7],1.5 mL/min/kg
same,AUC,[8],4.64 kg·h/L
same,CL/F,[9],1.67 mL/min/kg
same,Tmax,[10],8 h
same,Activity,[11],Dose-dependent effect
same,Activity,[12],Dose-dependent effect
same,ED50,"[12]; isolate V59-73, po",29 mg/kg
same,concentration,[13],940 ng/mL
same,MIC,[1],0.5 µg/mL
same,AUC at 24 h,[14],297 µg·h/mL
same,AUC,[15],10.2 kg·h/L
same,concentration,[16],110 ng/mL
same,MIC,[2],0.5 µg/mL
same,Activity,[17],Dose-dependent effect
same,Cmax,[18],980 ng/mL
same,RatioAUC/MIC,[19],1000
same,AUC at 24 h,[20],159 µg·h/mL
same,MIC,[3],> 16 µg/mL
same,CL/F,[21],3.67 mL/min/kg
same,Activity,[22],321
same,AUC,[23],11.3 kg·h/L
same,Tmax,[24],2 h
same,Cmax,[25],17800 ng/mL
same,AUC,[26],9.96 kg·h/L
same,Cmax,[27],3110 ng/mL
same,concentration,[28],9330 ng/mL
same,AUC at 24 h,[29],10.2 µg·h/mL
same,MIC,[4],0.031 µg/mL
same,Cmax,[30],9030 ng/mL
same,concentration,[31],2700 ng/mL
same,Tmax,[32],4 h
same,Activity,[33],321
same,Tmax,[34],8 h
same,Activity,[35],Dose-dependent effect
C[C@@H](c1ncncc1F)[C@](O)(Cn1cncn1)c1ccc(F)cc1F [VORICONAZOLE],MIC,[1],2 µg/mL
same,MIC,[2],0.25 µg/mL
same,MIC,[3],0.125 µg/mL
same,MIC,[4],0.25 µg/mL
